Results reported in ChEMBL document CHEMBL4725282, “Discovery of a Conformationally Constrained Oxazolidinone with Improved Safety and Efficacy Profiles for the Treatment of Multidrug-Resistant Tuberculosis” (J Med Chem, 2020).

Columns and labels:
[1] = Genotoxicity in CHO-WBL cells assessed as chromosome aberration at 90 to 397.1 ug/ml measured after 20 hrs in presence of S9 fraction by Giemsa staining based; type: toxicity, subcellular, Cricetulus griseus; conditions: chinese hamster, s9, 20 h, dose 90-397.1 µg/ml
Procedure, shortened: (§1)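 CHO-WBL cells in McCoy's 5A with 10% FBS, seeded 20-24 h before treatment. Compound in DMSO, with or without serum-free S-9 mix. Treatment either 3 h, then HBSS wash and 17 h further culture, or 20 h; harvest at 20 h from treatment start. Colcemid 0.1 μg/mL for the final 2 h, hypotonic KCl, methanol:acetic acid fixation, Giemsa stain. 300 metaphases per concentration (150 per duplicate flask) scored.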

[2] = Toxicity in male Sprague-Dawley rat assessed as ophthalmic changes at 50 to 450 mg/kg/day, po administered for 4 weeks followed by 2 week recovery period measured within 7 days of post recover period; type: organism-based; conditions: in vivo, 672 h, dose 50-450 mg/kg/day
[3] = Toxicity in female Sprague-Dawley rat assessed as change in red blood cell count at 150 mg/kg/day, po administered for 4 weeks followed by 2 week recovery period (Rvb =7.32 +/- 0.20 10^12/L); type: organism-based; conditions: in vivo, 672 h
[4] = Toxicity in male Sprague-Dawley rat assessed as change in hematocrit level at 50 mg/kg/day, po administered for 4 weeks followed by 2 week recovery period (Rvb =45.2 +/- 1.7 %); type: organism-based; conditions: in vivo, 672 h
[5] = Toxicity in male Sprague-Dawley rat assessed as ophthalmic changes at 50 to 450 mg/kg/day, po administered for 4 weeks followed by 2 week recovery period; type: organism-based; conditions: in vivo, 1008 h, dose 50-450 mg/kg/day, time 6 weeks
[6] = Toxicity in male Sprague-Dawley rat assessed as change in white blood cell count at 50 mg/kg/day, po administered for 4 weeks followed by 2 week recovery period (Rvb =6.12 +/- 1.10 10^9/L); type: organism-based; conditions: in vivo, 672 h
Procedure, shortened: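 SD rats aged 6-7 weeks, 24 per group (12 female, 12 male): vehicle, 50, 150 or 450 mg/kg/day given orally once daily for 4 weeks, then 2-week recovery. 8 per sex per group dissected after the last dose and 4 per sex after 14-day recovery. Hematology included WBC count, reported as mean ± SD (n = 12), compared with vehicle.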

[7] = Toxicity in female Sprague-Dawley rat assessed as change in neutrophil level at 150 mg/kg/day, po administered for 4 weeks followed by 2 week recovery period (Rvb =18.5 +/- 5.3 %); type: organism-based; conditions: in vivo, 672 h
[8] = Toxicity in female Sprague-Dawley rat assessed as change in white blood cell count at 450 mg/kg/day, po administered for 4 weeks followed by 2 week recovery period (Rvb =3.61 +/- 0.75 10^9/L); type: organism-based; conditions: in vivo, 672 h
[9] = Toxicity in female Sprague-Dawley rat assessed as ophthalmic changes at 50 to 450 mg/kg/day, po administered for 4 weeks followed by 2 week recovery period measured within 7 days of post recover period; type: organism-based; conditions: in vivo, 672 h, dose 50-450 mg/kg/day
Procedure, shortened: (§2)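 SD rats, 6-7 weeks old (96 in total), split into vehicle, 50, 150 and 450 mg/kg/day groups of 12 females and 12 males each, given oral doses once daily for 4 weeks, then 2 weeks of recovery. Mortality, body weight, food intake, eyes, urine and neuropsychic signs were observed. Organ and bone marrow histopathology was done on 8 rats per sex per group after the last dose and on the remaining 4 per sex after 14 days of recovery.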

[10] = Toxicity in female Sprague-Dawley rat assessed as change in hemoglobin count at 50 mg/kg/day, po administered for 4 weeks followed by 2 week recovery period (Rvb =136 +/- 7 g/L); type: organism-based; conditions: in vivo, 672 h
[11] = Toxicity in female Sprague-Dawley rat assessed as change in mean corpuscular hemoglobin at 50 mg/kg/day, po administered for 4 weeks followed by 2 week recovery period (Rvb =18.5 +/- 0.6 pg); type: organism-based; conditions: in vivo, 672 h
[12] = Toxicity in female Sprague-Dawley rat assessed as change in neutrophil level at 50 mg/kg/day, po administered for 4 weeks followed by 2 week recovery period (Rvb =18.5 +/- 5.3 %); type: organism-based; conditions: in vivo, 672 h
[13] = Toxicity in male Sprague-Dawley rat assessed as histopathological changes at 50 to 450 mg/kg/day, po administered for 4 weeks measured post last dose; type: organism-based; conditions: in vivo, 672 h, dose 50-450 mg/kg/day
[14] = Toxicity in male Sprague-Dawley rat assessed as change in mean corpuscular hemoglobin at 450 mg/kg/day, po administered for 4 weeks followed by 2 week recovery period (Rvb =18.3 +/- 0.4 pg); type: organism-based; conditions: in vivo, 672 h
[15] = Toxicity in male Sprague-Dawley rat assessed as change in neutrophil level at 50 mg/kg/day, po administered for 4 weeks followed by 2 week recovery period (Rvb =15.9 +/- 3.4 %); type: organism-based; conditions: in vivo, 672 h
[16] = Toxicity in female Sprague-Dawley rat assessed as ophthalmic changes at 50 to 450 mg/kg/day, po administered for 4 weeks measured post last dose; type: organism-based; conditions: in vivo, 672 h, dose 50-450 mg/kg/day; procedure, shortened: as §2
[17] = Genotoxicity in CHO-WBL cells assessed as chromosome aberration at 20 to 150 ug/ml incubated for 3 hrs followed by compound washout and measured after 17 hrs in absence of S9 fraction by Giemsa staining based; type: toxicity, cell-based, Cricetulus griseus; conditions: chinese hamster, dose 20-150 µg/ml; procedure, shortened: as §1
[18] = Toxicity in male Sprague-Dawley rat assessed as change in lymphocyte level at 50 mg/kg/day, po administered for 4 weeks followed by 2 week recovery period (Rvb =77.4 +/- 3.7 %); type: organism-based; conditions: in vivo, 672 h
[19] = Toxicity in female Sprague-Dawley rat assessed as mortality at 50 to 450 mg/kg/day, po administered for 4 weeks; type: organism-based; conditions: in vivo, 672 h, dose 50-450 mg/kg/day; procedure, shortened: as §2
[20] = Toxicity in male Sprague-Dawley rat assessed as change in lymphocyte level at 150 mg/kg/day, po administered for 4 weeks followed by 2 week recovery period (Rvb =77.4 +/- 3.7 %); type: organism-based; conditions: in vivo, 672 h
[21] = Toxicity in male Sprague-Dawley rat assessed as change in lymphocyte level at 450 mg/kg/day, po administered for 4 weeks followed by 2 week recovery period (Rvb =77.4 +/- 3.7 %); type: organism-based; conditions: in vivo, 672 h
[22] = Toxicity in female Sprague-Dawley rat assessed as change in hemoglobin count at 450 mg/kg/day, po administered for 4 weeks followed by 2 week recovery period (Rvb =136 +/- 7 g/L); type: organism-based; conditions: in vivo, 672 h
[23] = Toxicity in female Sprague-Dawley rat assessed as abnormalities in urine at 50 to 450 mg/kg/day, po administered for 4 weeks followed by 2 week recovery period measured within last 7 days of recover period; type: organism-based; conditions: in vivo, 672 h, dose 50-450 mg/kg/day
Procedure, shortened: (§3)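 SD rats, 6-7 weeks, 12 male and 12 female per group. Oral dosing once daily at 50, 150 or 450 mg/kg/day or vehicle for 4 weeks, then 2-week recovery. 8 per sex dissected after last dose, remaining 4 per sex after 14-day recovery. Body weight, urine, food intake and clinical signs monitored.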

[24] = Toxicity in male Sprague-Dawley rat assessed as mortality at 50 to 450 mg/kg/day, po administered for 4 weeks followed by 2 week recovery period; type: organism-based; conditions: in vivo, 672 h, dose 50-450 mg/kg/day
[25] = Toxicity in female Sprague-Dawley rat assessed as abnormalities in urine at 50 to 450 mg/kg/day, po administered for 4 weeks measured within last 7 days of treatment period; type: organism-based; conditions: in vivo, 672 h, dose 50-450 mg/kg/day; procedure, shortened: as §3
[26] = Toxicity in female Sprague-Dawley rat assessed as change in hemoglobin count at 150 mg/kg/day, po administered for 4 weeks followed by 2 week recovery period (Rvb =136 +/- 7 g/L); type: organism-based; conditions: in vivo, 672 h

CC(=O)NC[C@@H]1OC(=O)N2c3cc(F)c(N4CC[S+]([O-])CC4)cc3OC[C@@H]12
Activity [1]: Non-Toxic

CC(=O)NC[C@@H]1OC(=O)N2c3cc(F)c(N4CCSCC4)cc3OC[C@@H]12
Activity [2]: Non-Toxic
Activity [3]: 6.61 10^12/L
Activity [4]: 43.5%
Activity [5]: Non-Toxic
Activity [6]: 6.22 10^9/L
Activity [7]: 12.2%
Activity [8]: 2.82 10^9/L
Activity [9]: Non-Toxic
Activity [10]: 126 g/L
Activity [11]: 18.5 pg
Activity [12]: 14.8%
Activity [13]: Non-Toxic
Activity [14]: 18.7 pg
Activity [15]: 13%
Activity [16]: Non-Toxic
Activity [17]: Non-Toxic
Activity [18]: 82%
Activity [19]: Non-Toxic
Activity [20]: 77.3%
Activity [21]: 80.7%
Activity [22]: 122 g/L
Activity [23]: Non-Toxic
Activity [24]: Non-Toxic
Activity [25]: Non-Toxic
Activity [26]: 124 g/L
